The source of these data is ChEMBL document CHEMBL3399972, “Structure-activity relationships of a novel pyranopyridine series of Gram-negative bacterial efflux pump inhibitors” (Bioorg Med Chem, 2015).

Molecules are shown by their SMILES. Converted amounts (≈) assume the structure as drawn. The source made the active and inactive calls.

Tested on in one series: not listed separately
Put plainly: Metabolic stability in human liver microsomes assessed as compound remaining at 25 uM after 60 mins by HPLC analysis in presence of NADPH. Type of series: ADME. The note with it: read-out: Stability. The gist of the method: (§1)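 Human or mouse liver microsomes at 0.5 mg/mL in 100 mM potassium phosphate pH 7.4 with 3 mM MgCl2, test compound 25 µM final, with or without (control) 2 mM NADPH; 37 °C for one hour, then stopped with equal volume acetonitrile containing 0.1% trifluoroacetic acid. Value: peak area with NADPH relative to no-NADPH control, as percent remaining.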
In general terms: Liver microsomes are vesicles of endoplasmic reticulum, rich in cytochrome P450 enzymes.
As for `COc1ccc(CCSc2nc(N3CCOCC3)c3c(c2C#N)CC(C)(C)OC3)cc1OC`, the remaining at 1 h, 25 µM worked out at 21%.
Still for that read-out and setting: with `COCCN1CCN(c2nc(SCCc3ccccc3)c(C#N)c3c2COC(C)(C)C3)CC1` the figure was 0%.
On the same count and under the same terms, the result for `COCCN1CCN(c2nc(SCCc3ccccn3)c(C#N)c3c2COC(C)(C)C3)CC1` reads 0%.

In another series the test system is Escherichia coli. Description: Inhibition of multidrug resistance efflux pump in wild-type Escherichia coli AB1157 assessed as concentration required to reduce piperacillin MIC by 4-fold by checkerboard assay.
Conditions: not given
For the molecule `COc1ccc(CCSc2nc(N3CCOCC3)c3c(c2C#N)CC(C)(C)OC3)cc1OC`, the INH came to 0.8 µM.
Still for that read-out and setting: with `CN(C)c1nc(SCCc2ccccc2)c(C#N)c2c1COC(C)(C)C2` the figure was 9.4 µM; with `CC1(C)Cc2c(C#N)c(SCCc3ccccc3)nc(N3CCSCC3)c2CO1`, 1.6 µM.
As for `CC1(C)Cc2c(C#N)c(SCCc3cccc(-c4nnn[nH]4)c3)nc(N3CCOCC3)c2CO1`, the INH worked out at 12.5 µM.
The same measure, in the same setting: the result for `CC1(C)Cc2c(C#N)c(SCCc3ccccc3)nc(N3CCCOCC3)c2CO1` reads 1.6 µM; that for `CC1(C)Cc2c(C#N)c(SCCc3ccc(S(=O)(=O)O)cc3)nc(N3CCOCC3)c2CO1`, above 100 µM; that for `CC1(C)Cc2c(C#N)c(SCCc3c[nH]c4ccccc34)nc(N3CCOCC3)c2CO1`, 2.4 µM.
Same read-out and setting: the result for `COCCN1CCN(c2nc(SCCc3ccccc3)c(C#N)c3c2COC(C)(C)C3)CC1` reads 0.4 µM.
Still for that read-out and setting: with `CC1(C)Cc2c(C#N)c(SCc3ccccc3)nc(N3CCOCC3)c2CO1` the figure was above 100 µM; with `CC(=O)Oc1cccc(CCSc2nc(N3CCOCC3)c3c(c2C#N)CC(C)(C)OC3)c1`, 1.6 µM; with `COCCN1CCN(c2nc(SCCc3cccc(OC)c3)c(C#N)c3c2COC(C)(C)C3)CC1`, 4.7 µM.
On to `CC1CN(c2nc(SCCc3ccc(NS(C)(=O)=O)cc3)c(C#N)c3c2COC(C)(C)C3)CC(C)O1` (configuration not stated), for which the INH was 6.3 µM.
For the molecule `COCCN1CCN(c2nc(SCCc3ccccn3)c(C#N)c3c2COC(C)(C)C3)CC1`, the INH was 3.1 µM.
Same read-out and setting: the result for `COc1ccc(CCSc2nc(N3CCOCC3)c3c(c2C#N)CC(C)(C)OC3)cc1` reads 3.1 µM; that for `CC1(C)Cc2c(C#N)c(SCCc3cccc(C#N)c3)nc(N3CCOCC3)c2CO1`, 3.9 µM.

Tested on in a further series: not listed separately
Put plainly: Aqueous solubility of the compound by nephlometric method.
Conditions: not given
The series is classed as physicochemical. Summed up: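 Maximum solubility in water, measured by nephelometry.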
As a reminder, the kinetic solubility is the concentration staying in solution when a stock, usually in DMSO, is diluted into the medium. In turn, `COc1ccc(CCSc2nc(N3CCOCC3)c3c(c2C#N)CC(C)(C)OC3)cc1OC` yielded a solubility (kinetic) of 25 µM (≈ 11.7 µg/mL).
Still for that read-out and setting: the result for `COCCN1CCN(c2nc(SCCc3ccccc3)c(C#N)c3c2COC(C)(C)C3)CC1` reads 50 µM (≈ 23.3 µg/mL); that for `COCCN1CCN(c2nc(SCCc3ccccn3)c(C#N)c3c2COC(C)(C)C3)CC1`, at least 100 µM.

The subject of a further series is Escherichia coli. Put plainly: Inhibition of lactose permease-dependent [3H]TMG uptake in Escherichia coli HN1157 up to 20 uM.
Conditions: not given
Summed up: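 Proton motive force probed in E. coli HN1157 by LacY permease-mediated accumulation of [methyl-3H] thiogalactopyranoside (stock 1 mCi/ml, 7 Ci/mmol), compounds tested at concentrations up to 20 µM.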
For `CC1(C)Cc2c(C#N)c(SCc3ccccc3)nc(N3CCOCC3)c2CO1`, the inhibition result was “inactive”.

The test system of another series is Escherichia coli. Put plainly: Antibacterial activity against Escherichia coli at 100 uM. Type of series: functional, organism-based.
Conditions: not given
Consider `COc1ccc(CCSc2nc(N3CCOCC3)c3c(c2C#N)CC(C)(C)OC3)cc1OC`, for which the result was inactive.
As for `CN(C)c1nc(SCCc2ccccc2)c(C#N)c2c1COC(C)(C)C2`, the result was inactive.
On the same count and under the same terms, with `CC1(C)Cc2c(C#N)c(SCCc3ccccc3)nc(N3CCSCC3)c2CO1` the entry was “inactive”; with `CC1(C)Cc2c(C#N)c(SCCc3cccc(-c4nnn[nH]4)c3)nc(N3CCOCC3)c2CO1`, “inactive”.
For `CC1(C)Cc2c(C#N)c(SCCc3ccccc3)nc(N3CCCOCC3)c2CO1`, the result was inactive.
On the same count and under the same terms, the result for `CC1(C)Cc2c(C#N)c(SCCc3ccc(S(=O)(=O)O)cc3)nc(N3CCOCC3)c2CO1` reads “inactive”; that for `CC1(C)Cc2c(C#N)c(SCCc3c[nH]c4ccccc34)nc(N3CCOCC3)c2CO1`, “inactive”; that for `COCCN1CCN(c2nc(SCCc3ccccc3)c(C#N)c3c2COC(C)(C)C3)CC1`, “inactive”.
The same measure, in the same setting: the result for `CC1(C)Cc2c(C#N)c(SCc3ccccc3)nc(N3CCOCC3)c2CO1` reads “inactive”; that for `CC(=O)Oc1cccc(CCSc2nc(N3CCOCC3)c3c(c2C#N)CC(C)(C)OC3)c1`, “inactive”.
Consider `COCCN1CCN(c2nc(SCCc3cccc(OC)c3)c(C#N)c3c2COC(C)(C)C3)CC1`, for which the result was inactive.
Same read-out and setting: the result for `CC1CN(c2nc(SCCc3ccc(NS(C)(=O)=O)cc3)c(C#N)c3c2COC(C)(C)C3)CC(C)O1` (configuration not stated) reads “inactive”; that for `COCCN1CCN(c2nc(SCCc3ccccn3)c(C#N)c3c2COC(C)(C)C3)CC1`, “inactive”; that for `COc1ccc(CCSc2nc(N3CCOCC3)c3c(c2C#N)CC(C)(C)OC3)cc1`, “inactive”.
As to `CC1(C)Cc2c(C#N)c(SCCc3cccc(C#N)c3)nc(N3CCOCC3)c2CO1`, the result was inactive.

Tested on in the next series: not listed separately
Put plainly: Metabolic stability in mouse liver microsomes assessed as compound remaining at 25 uM after 60 mins by HPLC analysis in presence of NADPH. The conditions noted are these: read-out: Stability. Type of series: ADME. The gist of the method:
as §1
For the molecule `COc1ccc(CCSc2nc(N3CCOCC3)c3c(c2C#N)CC(C)(C)OC3)cc1OC`, the remaining at 1 h, 25 µM turned out to be 5%.
With `COCCN1CCN(c2nc(SCCc3ccccc3)c(C#N)c3c2COC(C)(C)C3)CC1`, the remaining at 1 h, 25 µM came out at 0%.
On the same count and under the same terms, the result for `COCCN1CCN(c2nc(SCCc3ccccn3)c(C#N)c3c2COC(C)(C)C3)CC1` reads 3%.

Tested on in a further series: not listed separately
Description: Inhibition of mouse liver microsome CYP3A4 at 3 uM after 10 mins by luminescence assay. The series is classed as ADME. The conditions noted are these: microsomes.
In the case of `COc1ccc(CCSc2nc(N3CCOCC3)c3c(c2C#N)CC(C)(C)OC3)cc1OC`, the “inhibition (INH)” value is 49%.
Same read-out and setting: with `COCCN1CCN(c2nc(SCCc3ccccc3)c(C#N)c3c2COC(C)(C)C3)CC1` the figure was 18%; with `COCCN1CCN(c2nc(SCCc3ccccn3)c(C#N)c3c2COC(C)(C)C3)CC1`, 14%.

In another series the test system is HeLa. Description: Cytotoxicity against human HeLa cells. Type of series: cell-based.
Conditions: not given
Broadly, the CC50 is the concentration giving 50% cytotoxicity. `COc1ccc(CCSc2nc(N3CCOCC3)c3c(c2C#N)CC(C)(C)OC3)cc1OC` came in with a CC50 of 69.4 µM.
On the same count and under the same terms, with `CN(C)c1nc(SCCc2ccccc2)c(C#N)c2c1COC(C)(C)C2` the figure was 57.4 µM; with `CC1(C)Cc2c(C#N)c(SCCc3ccccc3)nc(N3CCSCC3)c2CO1`, above 100 µM; with `CC1(C)Cc2c(C#N)c(SCCc3cccc(-c4nnn[nH]4)c3)nc(N3CCOCC3)c2CO1`, 20.7 µM.
Same read-out and setting: with `CC1(C)Cc2c(C#N)c(SCCc3ccccc3)nc(N3CCCOCC3)c2CO1` the figure was above 100 µM.
`CC1(C)Cc2c(C#N)c(SCCc3ccc(S(=O)(=O)O)cc3)nc(N3CCOCC3)c2CO1`: the CC50 was determined as 17.2 µM.
On the same count and under the same terms, the result for `CC1(C)Cc2c(C#N)c(SCCc3c[nH]c4ccccc34)nc(N3CCOCC3)c2CO1` reads 44.8 µM.
The same measure, in the same setting: the result for `COCCN1CCN(c2nc(SCCc3ccccc3)c(C#N)c3c2COC(C)(C)C3)CC1` reads 34.2 µM; that for `CC(=O)Oc1cccc(CCSc2nc(N3CCOCC3)c3c(c2C#N)CC(C)(C)OC3)c1`, 48.3 µM.
On the same count and under the same terms, the result for `COCCN1CCN(c2nc(SCCc3cccc(OC)c3)c(C#N)c3c2COC(C)(C)C3)CC1` reads 46.5 µM; that for `CC1CN(c2nc(SCCc3ccc(NS(C)(=O)=O)cc3)c(C#N)c3c2COC(C)(C)C3)CC(C)O1` (configuration not stated), 67 µM.
`COCCN1CCN(c2nc(SCCc3ccccn3)c(C#N)c3c2COC(C)(C)C3)CC1` had a CC50 above 100 µM.
The same measure, in the same setting: the result for `COc1ccc(CCSc2nc(N3CCOCC3)c3c(c2C#N)CC(C)(C)OC3)cc1` reads above 100 µM; that for `CC1(C)Cc2c(C#N)c(SCCc3cccc(C#N)c3)nc(N3CCOCC3)c2CO1`, above 100 µM.

The test system of a further series is Escherichia coli. Description: Inhibition of multidrug resistance efflux pump in Escherichia coli assessed as concentration required to reduce levofloxacin MIC by 4-fold by checkerboard assay.
Conditions: not given
As for `COc1ccc(CCSc2nc(N3CCOCC3)c3c(c2C#N)CC(C)(C)OC3)cc1OC`, the INH was determined as 1.3 µM.
On the same count and under the same terms, the result for `CN(C)c1nc(SCCc2ccccc2)c(C#N)c2c1COC(C)(C)C2` reads above 100 µM; that for `CC1(C)Cc2c(C#N)c(SCCc3ccccc3)nc(N3CCSCC3)c2CO1`, above 100 µM; that for `CC1(C)Cc2c(C#N)c(SCCc3cccc(-c4nnn[nH]4)c3)nc(N3CCOCC3)c2CO1`, above 100 µM.
Same read-out and setting: the result for `CC1(C)Cc2c(C#N)c(SCCc3ccccc3)nc(N3CCCOCC3)c2CO1` reads above 100 µM.
On the same count and under the same terms, the result for `CC1(C)Cc2c(C#N)c(SCCc3ccc(S(=O)(=O)O)cc3)nc(N3CCOCC3)c2CO1` reads above 100 µM; that for `CC1(C)Cc2c(C#N)c(SCCc3c[nH]c4ccccc34)nc(N3CCOCC3)c2CO1`, 12.5 µM; that for `COCCN1CCN(c2nc(SCCc3ccccc3)c(C#N)c3c2COC(C)(C)C3)CC1`, 6.3 µM.
For `CC1(C)Cc2c(C#N)c(SCc3ccccc3)nc(N3CCOCC3)c2CO1`, the INH is above 100 µM.
With `CC(=O)Oc1cccc(CCSc2nc(N3CCOCC3)c3c(c2C#N)CC(C)(C)OC3)c1`, the INH was determined as 1.6 µM.
The same measure, in the same setting: with `COCCN1CCN(c2nc(SCCc3cccc(OC)c3)c(C#N)c3c2COC(C)(C)C3)CC1` the figure was 6.3 µM; with `CC1CN(c2nc(SCCc3ccc(NS(C)(=O)=O)cc3)c(C#N)c3c2COC(C)(C)C3)CC(C)O1` (configuration not stated), 6.3 µM; with `COCCN1CCN(c2nc(SCCc3ccccn3)c(C#N)c3c2COC(C)(C)C3)CC1`, 12.5 µM.
Same read-out and setting: with `COc1ccc(CCSc2nc(N3CCOCC3)c3c(c2C#N)CC(C)(C)OC3)cc1` the figure was 6.3 µM; with `CC1(C)Cc2c(C#N)c(SCCc3cccc(C#N)c3)nc(N3CCOCC3)c2CO1`, 12.5 µM.
